{
  "source": "ChEMBL document CHEMBL1137220",
  "about": "“2-(2-(dimethylaminomethyl)phenoxy)-5-iodophenylamine: an improved serotonin transporter imaging agent” (J Med Chem, 2004)",
  "key": {"[1]": {"assay": "Biodistribution in rat kidney was determined after 60 min of intravenous administration of the compound; [125I]- is used as radioactive isotope", "type": "ADME, organism-based", "conditions": "in vivo, 1 h", "how_it_was_run": "(§1)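 Rats under ether anesthesia, three per group, received 10 μCi tracer in 0.2 mL saline into the femoral vein. They were killed by cardiac excision under ether at each time point. Organs were removed, weighed and counted. Percent dose per organ was calculated against a 1%-of-injected-dose standard counted at the same time.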"}, "[2]": {"assay": "Regional brain distribution in rat cerebellum was determined after 120 min of intravenous administration of the compound; [125I]- is used as radioactive isotope", "type": "ADME, tissue-based", "conditions": "in vivo, 2 h", "how_it_was_run": "(§2)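 Rats, three per group, injected with 10 μCi tracer in 0.2 mL saline via the femoral vein under ether anesthesia and killed by cardiac excision at the stated time. Cortex (frontal plus occipital), striatum, hippocampus, cerebellum and hypothalamus were dissected, weighed and gamma-counted. Values are % dose/g, calculated by comparison with counts of a 100-fold diluted aliquot of the injected dose.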"}, "[3]": {"assay": "Biodistribution in rat blood was determined after 120 min of intravenous administration of the compound; [125I]- is used as radioactive isotope", "type": "ADME, organism-based", "conditions": "in vivo, 2 h", "how_it_was_run": "as §1"}, "[4]": {"assay": "Distribution ratio in cortex and cerebellum was determined after 120 min of intravenous administration of the compound; [125I]- is used as radioactive isotope", "type": "ADME, tissue-based", "conditions": "rat, 2 h", "how_it_was_run": "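After femoral-vein injection of 10 μCi [¹²⁵I] tracer in 0.2 mL saline under ether anaesthesia (three rats per group), brain regions were dissected, weighed and counted: cortex (frontal plus occipital), hippocampus, hypothalamus and cerebellum. %dose/g was calculated against a diluted injected-dose standard. Ratio = (region − cerebellum)/cerebellum on a %dose/g basis, with cerebellum as the background region.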"}, "[5]": {"assay": "Biodistribution in rat brain was determined after 60 min of intravenous administration of the compound; [125I]- is used as radioactive isotope", "type": "ADME, organism-based", "conditions": "in vivo, 1 h", "how_it_was_run": "as §1"}, "[6]": {"assay": "Regional brain distribution in rat hypothalamus was determined after 6 hours of intravenous administration of the compound; [125I]- is used as radioactive isotope", "type": "ADME, tissue-based", "conditions": "in vivo", "how_it_was_run": "as §2"}, "[7]": {"assay": "Biodistribution in rat brain was determined after 11 hours of intravenous administration of the compound; [125I]- is used as radioactive isotope", "type": "ADME, organism-based", "conditions": "in vivo", "how_it_was_run": "as §1"}, "[8]": {"assay": "Biodistribution in rat kidney was determined after 24 hours of intravenous administration of the compound; [125I]- is used as radioactive isotope", "type": "ADME, organism-based", "conditions": "in vivo", "how_it_was_run": "as §1"}, "[9]": {"assay": "Regional brain distribution in rat cerebellum was determined after 11 hours of intravenous administration of the compound; [125I]- is used as radioactive isotope", "type": "ADME, tissue-based", "conditions": "in vivo", "how_it_was_run": "as §2"}, "[10]": {"assay": "Biodistribution in rat liver was determined after 11 hours of intravenous administration of the compound; [125I]- is used as radioactive isotope", "type": "ADME, organism-based", "conditions": "in vivo", "how_it_was_run": "as §1"}, "[11]": {"assay": "Biodistribution in rat thyroid was determined after 11 hours of intravenous administration of the compound; [125I]- is used as radioactive isotope", "type": "ADME, organism-based, Thyroid gland", "conditions": "in vivo", "how_it_was_run": "(§3)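 Rats, three per group, under ether anaesthesia, received 10 μCi of [¹²⁵I]-labelled tracer in 0.2 mL saline into the femoral vein. They were killed by cardiac excision under ether at each time point. Organs were removed, weighed and counted. Percent dose per organ was calculated against counts of a 1% aliquot of the injected dose (100-fold diluted) counted at the same time.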"}, "[12]": {"assay": "Regional brain distribution in rat cortex was determined after 30 min of intravenous administration of the compound; [125I]- is used as radioactive isotope", "type": "ADME", "conditions": "in vivo, 0.5 h", "how_it_was_run": "as §2"}, "[13]": {"assay": "Regional brain distribution in rat cerebellum was determined after 2 min of intravenous administration of the compound; [125I]- is used as radioactive isotope", "type": "ADME, tissue-based", "conditions": "in vivo", "how_it_was_run": "as §2"}, "[14]": {"assay": "Regional brain distribution in rat hypothalamus was determined after 60 min of intravenous administration of the compound; [125I]- is used as radioactive isotope", "type": "ADME, tissue-based", "conditions": "in vivo, 1 h", "how_it_was_run": "as §2"}, "[15]": {"assay": "Biodistribution in rat liver was determined after 24 hours of intravenous administration of the compound; [125I]- is used as radioactive isotope", "type": "ADME, organism-based", "conditions": "in vivo", "how_it_was_run": "as §1"}, "[16]": {"assay": "Biodistribution in rat skin was determined after 120 min of intravenous administration of the compound; [125I]- is used as radioactive isotope", "type": "ADME, organism-based, Zone of skin", "conditions": "in vivo, 2 h", "how_it_was_run": "as §3"}, "[17]": {"assay": "Regional brain distribution in rat cerebellum was determined after 24 hours of intravenous administration of the compound; [125I]- is used as radioactive isotope", "type": "ADME, tissue-based", "conditions": "in vivo", "how_it_was_run": "as §2"}, "[18]": {"assay": "Biodistribution in rat blood was determined after 240 min of intravenous administration of the compound; [125I]- is used as radioactive isotope", "type": "ADME, organism-based", "conditions": "in vivo, 4 h", "how_it_was_run": "as §1"}, "[19]": {"assay": "Regional brain distribution in rat hypothalamus was determined after 2 min of intravenous administration of the compound; [125I]- is used as radioactive isotope", "type": "ADME, tissue-based", "conditions": "in vivo", "how_it_was_run": "as §2"}},
  "note": "Values joined by “and” are separate entries in the source; they are usually repeats but may differ in a detail not shown here. Identical values can stand only once.",
  "data": [
    {"smiles": "CN(C)Cc1ccccc1Oc1ccc(I)cc1N", "values": [
      {"measurement": "Dose", "setting": "[1]", "value": 1.67, "unit": "%"},
      {"measurement": "Dose/g", "setting": "[2]", "value": 0.21, "unit": "%"},
      {"measurement": "Dose", "setting": "[3]", "value": 3.15, "unit": "%"},
      {"measurement": "Dose/g", "setting": "[4]", "value": 1.48, "unit": "%"},
      {"measurement": "Dose", "setting": "[5]", "value": 1.74, "unit": "%"},
      {"measurement": "Dose/g", "setting": "[6]", "value": 0.09, "unit": "%"},
      {"measurement": "Dose", "setting": "[7]", "value": 0.02, "unit": "%"},
      {"measurement": "Dose", "setting": "[8]", "value": 0.17, "unit": "%"},
      {"measurement": "Dose/g", "setting": "[9]", "value": 0.01, "unit": "%"},
      {"measurement": "Dose", "setting": "[10]", "value": 2.64, "unit": "%"},
      {"measurement": "Dose", "setting": "[11]", "value": 5.15, "unit": "%"},
      {"measurement": "Dose/g", "setting": "[12]", "value": 1.25, "unit": "%"},
      {"measurement": "Dose/g", "setting": "[13]", "value": "0.79% and 0.64%"},
      {"measurement": "Dose/g", "setting": "[14]", "value": 1.18, "unit": "%"},
      {"measurement": "Dose", "setting": "[15]", "value": 1.83, "unit": "%"},
      {"measurement": "Dose", "setting": "[16]", "value": 12.5, "unit": "%"},
      {"measurement": "Dose/g", "setting": "[17]", "value": 0.0049, "unit": "%"},
      {"measurement": "Dose", "setting": "[18]", "value": 3.12, "unit": "%"},
      {"measurement": "Dose/g", "setting": "[19]", "value": 0.96, "unit": "%"}
    ]}
  ]
}
